Entries after “also recorded” stand apart in the source; their conditions may differ.
Legend:
FKBP12 = FKBP12 (Homo sapiens, UniProt P62942); assay: PPIase inhibition, FKBP12; type: biochemical
mouse (His)6-CypC = mouse (His)6-CypC (Mus musculus, UniProt P30412); assay: protease-free PPIase assay, CypC; type: biochemical
[1] = system: RANTES-induced migration of mouse CD4+ T cells; assay: Boyden chamber chemotaxis assay, RANTES-induced; type: cell-based; settings: 1 ng/ml mouse RANTES, activated mouse CD4+ T cells (data not shown)
Human CypB = Human CypB (Homo sapiens, UniProt P23284); assay: protease-free PPIase assay, CypB; type: biochemical; settings: up to a concentration of 30 μM
[2] = system: CypB-induced chemotaxis of mouse CD4+ T cells; assay: Boyden chamber chemotaxis assay, CypB-induced; type: cell-based; settings: 2 μM compound, 200 ng/ml CypB, activated mouse CD4+ T cells, 50 min
Summary of the method: (§1)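 Mouse spleen cells (3×10^6/well) stimulated overnight with ConA 10 μg/ml in Click's medium + 5% FCS, 37°C, 5% CO2; CD4+ T cells isolated by MACS negative depletion. 104 cells placed in upper wells of 48-well Boyden chamber (5-μm polycarbonate membrane). Lower wells: RPMI-1640 + 1% BSA with recombinant human CypA or recombinant CypB. Test compound added to top and bottom wells. 50 min, 37°C. Membrane Wright-Giemsa stained; chemotactic index = migrated cells/mean medium-alone.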

Par14 = Par14 (Homo sapiens, UniProt Q9Y237); assay: PPIase inhibition, Par14; type: biochemical
CypA [3] = target: T1, CypA (Homo sapiens, UniProt P62937); assay: isothermal titration calorimetry; type: binding
[4] = system: CypA-induced chemotaxis of mouse CD4+ T cells; assay: Boyden chamber chemotaxis assay, CypA-induced; type: cell-based; settings: 2 μM compound, 100 ng/ml CypA, activated mouse CD4+ T cells, 50 min
Summary of the method: as §1

[5] = ITC control titration of CsA with compound 1; type: binding; settings: syringe 1, cell CsA; n.s. = no signal of heat formation
CypA [6] = target: T1, CypA; assay: protease-free PPIase assay, CypA; type: biochemical; settings: 35 mM HEPES pH 7.8, 283 K, Suc-Ala-Ala-Pro-Phe-pNA 60 μM

T1 sequence (P62937 whole entry): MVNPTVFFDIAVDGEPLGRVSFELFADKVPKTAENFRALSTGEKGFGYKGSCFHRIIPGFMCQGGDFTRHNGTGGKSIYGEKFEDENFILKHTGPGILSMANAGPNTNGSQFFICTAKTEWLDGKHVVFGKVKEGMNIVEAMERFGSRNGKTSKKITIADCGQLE
Sequence of mouse (His)6-CypC (P30412 whole entry): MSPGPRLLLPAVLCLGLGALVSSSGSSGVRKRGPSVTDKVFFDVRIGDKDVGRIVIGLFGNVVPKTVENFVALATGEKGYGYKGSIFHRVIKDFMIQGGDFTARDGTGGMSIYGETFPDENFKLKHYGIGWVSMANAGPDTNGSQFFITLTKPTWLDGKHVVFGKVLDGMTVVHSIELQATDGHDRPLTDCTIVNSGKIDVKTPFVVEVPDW
Sequence of Par14 (Q9Y237 whole entry): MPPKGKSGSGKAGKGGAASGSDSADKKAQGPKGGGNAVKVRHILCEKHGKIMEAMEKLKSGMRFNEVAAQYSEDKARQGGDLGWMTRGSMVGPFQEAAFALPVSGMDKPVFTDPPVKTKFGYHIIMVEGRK
Sequence of Human CypB (P23284 34-216): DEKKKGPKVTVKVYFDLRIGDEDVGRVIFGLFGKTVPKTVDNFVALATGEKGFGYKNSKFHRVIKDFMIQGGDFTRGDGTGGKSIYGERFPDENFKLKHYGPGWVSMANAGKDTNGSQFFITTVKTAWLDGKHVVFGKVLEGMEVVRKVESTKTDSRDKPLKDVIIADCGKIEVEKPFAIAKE
Sequence of FKBP12 (P62942 whole entry, species assumed): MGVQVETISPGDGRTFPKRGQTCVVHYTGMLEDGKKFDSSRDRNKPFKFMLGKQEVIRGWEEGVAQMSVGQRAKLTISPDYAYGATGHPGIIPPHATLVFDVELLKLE

Row | Ki (CypA [6]) | Compound | Ki (FKBP12) | Ki (mouse (His)6-CypC; CypC, 35 mM HEPES pH 7.8, 283 K, Suc-Ala-Ala-Pro-Phe-pNA 60 μM) | response of PPIase activity of CypC (mouse (His)6-CypC; up to a concentration of 30 μM) | effect on RANTES-induced cell migration [1] | response of PPIase activity of CypB (Human CypB) | effect on CypB-induced chemotaxis [2] | influence on Par14 (Par14) | association constant KA (CypA [3]; competition ITC approach, calculated by eq. 2, 293 K) | binding enthalpy ΔH (CypA [3]; competition ITC approach, calculated by eq. 3, 293 K) | Kd (CypA [3]; read-out: dissociation constant KD, ITC probe of CsA/compound 1 competition) | inhibition of CypA-induced chemotaxis [4] | KA [5]
1 | – | O=C(c1cc(-c2cc(F)cc([N+](=O)[O-])c2O)cc([N+](=O)[O-])c1O)C1CCc2ccccc21 (stereo not shown) [Compound 1] | 38 ± 8 µM | > 100 µM | did not respond | not impacted | did not respond | barely impacted; also recorded: not influenced | does not influence | 44000 M⁻¹ | -2.8 kcal/mol | 22.6 µM | almost completely; also recorded: specifically inhibited | n.s.
2 | 0.0024 ± 0.0003 µM | [O-(CF-NH(CH2)2NHC(O)CH2-)D-Ser]^8CsA | – | – | – | – | – | – | – | – | – | – | – | –
